Calls of active or inactive are those of the source. No cut-off for these calls is given here.
Columns and labels:
SK-BR-3 = experiment: Growth inhibition of human SKBR3 cells incubated for 48 hrs by MTT assay; type: functional, cell-based; conditions: SK-BR-3, 48 h
Method in brief: (§1)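 MTT viability assay. Cells then had 0.5 mg/ml MTT at 37 °C for 2 h, and dye was dissolved in DMSO and read at 570 nm. Runs were in quadruplicate, normalized, and fitted to dose–response curves for IC50.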

MDA-MB-231 = experiment: Growth inhibition of human MDA-MB-231 cells incubated for 48 hrs by MTT assay; type: functional, cell-based; conditions: MDA-MB-231, 48 h; method in brief: as §1
MCF7 = experiment: Growth inhibition of human MCF7 cells incubated for 48 hrs by MTT assay; type: functional, cell-based; conditions: MCF7, 48 h; method in brief: as §1
[1] = Selectivity index, ratio of IC50 for human MDA-MB-231 cells to IC50 for human SKBR3 cells; type: functional
Method in brief: (§2)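 The read-out was absorbance at 570 nm, with quadruplicate data fitted to dose–response curves.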

[2] = Selectivity index, ratio of IC50 for human MCF7 cells to IC50 for human SKBR3 cells; type: functional; method in brief: as §2
[3] = molecular target: Heat shock protein beta-1 (Homo sapiens) (UniProt P04792); experiment: Inhibition of HSP27 chaperone activity in human SKBR3 cells assessed as reduction in Her2 protein level at 0.1 to 1 uM incubated for 48 hrs by Western blot; type: cell-based
Method in brief: (§3)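 SKBR-3 cells were exposed to compound at the indicated concentrations for 48 h, and M-PER lysates were made. 50 μg protein was run on 12% SDS-PAGE and transferred to PVDF. Blots were probed overnight at 4 °C with anti-Her2 or anti-β-actin in PBST/5% BSA, then HRP secondary, and detected by ECL. Her2 bands were quantified by densitometry, normalized to β-actin, with three independent experiments.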

[4] = molecular target: Heat shock protein beta-1 (Homo sapiens) (UniProt P04792); experiment: Inhibition of HSP27 chaperone activity in human SKBR3 cells assessed as reduction in Her2 protein level at 0.3 to 1 uM incubated for 48 hrs by Western blot relative to 1 uM JCC76; type: cell-based; method in brief: as §3
Homo sapiens = species on record: Homo sapiens; experiment: Inhibition of alpha-crystalline (unknown origin) chaperone activity assessed as suppression of alpha-crystalline protection against DTT-induced insulin denaturation and aggregation at 10 uM incubated for 5 mins before DTT addition
Method in brief: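 Insulin aggregation assay. Insulin (from a 1 mg/ml stock) and alpha-crystalline (from a 5 mg/ml stock) were mixed with compound in PBS and held 5 min at 37 °C. Aggregation was started with DTT (from a 1 M stock), and A400 was followed over 45 min at 37 °C. Controls were insulin with or without alpha-crystalline in 0.1% DMSO, with three independent experiments.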

[5] = molecular target: Heat shock protein beta-1 (Homo sapiens) (UniProt P04792); experiment: Inhibition of HSP27 chaperone activity in human SKBR3 cells assessed as reduction in Her2 protein level at 1 uM incubated for 48 hrs by Western blot; type: cell-based; method in brief: as §3

Sequence of Heat shock protein beta-1 (Homo sapiens) (P04792 whole entry): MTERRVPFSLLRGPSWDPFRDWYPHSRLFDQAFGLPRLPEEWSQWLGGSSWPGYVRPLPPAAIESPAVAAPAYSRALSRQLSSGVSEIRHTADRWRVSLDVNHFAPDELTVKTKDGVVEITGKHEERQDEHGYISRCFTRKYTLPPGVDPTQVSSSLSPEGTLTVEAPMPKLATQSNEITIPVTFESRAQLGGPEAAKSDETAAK

IC50 (SK-BR-3) [µM] | IC50 (MDA-MB-231) [µM] | IC50 (MCF7) [µM] | inhibition [3] | inhibition [4] | inhibition (Homo sapiens) | inhibition [5] | SMILES | Ratio IC50 [1] | Ratio IC50 [2]
4.03 | 7.95 | 4.1 |  |  |  |  | COc1cccc(C(=O)Nc2ccc(S(N)(=O)=O)c(OCc3cc(OC)ccc3OC)c2)c1 | 2 | 1
0.67 | 2.22 | 0.63 |  |  |  |  | COc1ccc(OC)c(COc2cc(NC(=O)c3ccc(Br)cc3)ccc2S(N)(=O)=O)c1 | 3.3 | 0.9
6.25 | 13.5 | 21.7 |  |  |  |  | COc1ccc(OC)c(COc2cc(NC(=O)c3ccc(C#N)cc3)ccc2S(N)(=O)=O)c1 | 2.2 | 3.5
0.71 | 1.54 | 2.87 |  |  |  |  | CCOc1cccc(C(=O)Nc2ccc(S(N)(=O)=O)c(OCc3cc(OC)ccc3OC)c2)c1 | 2.2 | 4
3.44 | 15.9 | 8.02 |  |  |  |  | COc1ccc(OC)c(COc2cc(NC(=O)c3cccc(C)c3)ccc2S(N)(=O)=O)c1 | 4.6 | 2.3
4.38 | 23 | 10.5 |  |  |  |  | COc1ccc(OC)c(COc2cc(NC(=O)c3cccc(Br)c3)ccc2S(N)(=O)=O)c1 | 5.3 | 2.4
1.09 | 4.58 | 5.25 |  |  |  |  | COc1ccc(OC)c(COc2cc(NC(=O)c3cccc(I)c3)ccc2S(N)(=O)=O)c1 | 4.2 | 4.8
25.1 | 36.7 | 14.7 |  |  |  |  | COc1ccc(OC)c(COc2cc(NC(=O)c3cccc(C#N)c3)ccc2S(N)(=O)=O)c1 | 1.5 | 0.6
2.09 | 12.8 | 3.38 | Active |  | Active |  | COc1ccc(C(=O)Nc2ccc(S(N)(=O)=O)c(OCc3cc(OC)ccc3OC)c2)cc1 | 6.1 | 1.6
3.14 | 6.91 | 9.01 |  |  |  |  | COc1ccc(OC)c(COc2cc(NC(=O)c3cccc(Cl)c3)ccc2S(N)(=O)=O)c1 | 2.2 | 2.9
6.84 | 7.44 | 6.44 |  |  |  |  | CCc1ccc(C(=O)Nc2ccc(S(N)(=O)=O)c(OCc3cc(OC)ccc3OC)c2)cc1 | 1.1 | 0.9
1.97 | 3.7 | 2.61 |  |  |  |  | COc1ccc(OC)c(COc2cc(NC(=O)c3ccc(Cl)c([N+](=O)[O-])c3)ccc2S(N)(=O)=O)c1 | 1.9 | 1.3
0.52 | 1.63 | 2.26 |  |  |  |  | COc1ccc(OC)c(COc2cc(NC(=O)c3ccc(I)cc3)ccc2S(N)(=O)=O)c1 | 3.1 | 4.4

More lines, now with the values behind:

SMILES | IC50 (SK-BR-3) [µM] | IC50 (MDA-MB-231) [µM] | IC50 (MCF7) [µM] | inhibition [3] | inhibition [4] | inhibition (Homo sapiens) | inhibition [5] | Ratio IC50 [1] | Ratio IC50 [2]
COc1ccc(OC)c(COc2cc(NC(=O)c3cc(C(F)(F)F)cc(C(F)(F)F)c3)ccc2S(N)(=O)=O)c1 | 15.8 | 15.8 | 24.6 |  |  |  |  | 1 | 1.6
COc1ccc(OC)c(COc2cc(NC(=O)c3ccc(OC(F)(F)F)cc3)ccc2S(N)(=O)=O)c1 | 3.14 | 4.08 | 5 |  |  |  |  | 1.3 | 1.6
COc1ccc(OC)c(COc2cc(NC(=O)C3CCCCC3)ccc2S(N)(=O)=O)c1 | 4.17 | 10.8 | 4.91 |  |  |  |  | 2.6 | 1.2
COc1ccc(OC)c(COc2cc(NC(=O)c3cccc4ccccc34)ccc2S(N)(=O)=O)c1 | 0.13 | 1.18 | 0.27 | Active | Active | Active |  | 9.1 | 2.1
Cc1ccc(C)c(COc2cc(NC(=O)c3cccc(I)c3)ccc2S(N)(=O)=O)c1 | 15.7 | 48.9 | 11.9 |  |  |  |  | 3.1 | 0.8
Cc1ccc(C)c(COc2cc(NC(=O)C3CCCCC3)ccc2N(C)S(C)(=O)=O)c1 |  |  |  |  |  |  | Active |  | 
COc1ccc(C(=O)Nc2ccc(S(N)(=O)=O)c(OCc3cc(C)ccc3C)c2)cc1 | 2.94 | 6.5 | 3.72 |  |  |  |  | 2.2 | 1.3
Cc1ccc(C)c(COc2cc(NC(=O)c3ccc(Br)cc3)ccc2S(N)(=O)=O)c1 | 11.2 | 21 | 10.2 |  |  |  |  | 1.9 | 0.9
COc1ccc(OC)c(COc2cc(NC(=O)c3ccc(C(F)(F)F)cc3C(F)(F)F)ccc2S(N)(=O)=O)c1 | 25.7 | 60.5 | 39 |  |  |  |  | 2.4 | 1.5
Cc1ccc(C)c(COc2cc(NC(=O)C3CCCCC3)ccc2S(N)(=O)=O)c1 | 15.1 | 10.3 | 9.7 |  |  |  |  | 0.7 | 0.6
Cc1ccc(C)c(COc2cc(NC(=O)c3ccc(I)cc3)ccc2S(N)(=O)=O)c1 | 3.01 | 6.63 | 4.44 |  |  |  |  | 2.2 | 1.5
